Measured values taken from ChEMBL document CHEMBL1144782, “Isoindolo[2,1-a]quinoxaline derivatives, novel potent antitumor agents with dual inhibition of tubulin polymerization and topoisomerase I” (2008).

Key:
Assay type in all cases: functional
[1] = system: NCI-H226; experiment: Antitumor activity against human NCI-H226 cells
Method in brief: (§1)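 Run by the NCI in its in vitro disease-oriented screen of about 60 human tumour cell lines. For each line it reports pGI50 (50% net growth inhibition), pTGI (total growth inhibition) and pLC50 (50% net cell death), each as –log molar concentration. Where an effect was not reached within the tested range, the highest tested concentration was used.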

[2] = system: NCI-H23; experiment: Antitumor activity against human NCI-H23 cells; method in brief: as §1
[3] = Antitumor activity against human NCI-H322 cells; method in brief: as §1
[4] = system: NCI-H460; experiment: Antitumor activity against human NCI-H460 cells; method in brief: as §1
[5] = system: HCT-15; experiment: Antitumor activity against human HCT15 cells; method in brief: as §1
[6] = system: HT-29; experiment: Antitumor activity against human HT29 cells; method in brief: as §1
[7] = system: KM12; experiment: Antitumor activity against human KM12 cells; method in brief: as §1
[8] = system: SW-620; experiment: Antitumor activity against human SW620 cells
Method in brief: (§2)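 NCI 60-cell-line screen. Parameters were GI50 (50% net growth inhibition), TGI and LC50, each reported as –log molar concentration. Where an effect was not reached within the tested range, the highest tested concentration was used in the calculation.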

[9] = system: SF-295; experiment: Antitumor activity against human SF295 cells; method in brief: as §1
[10] = system: SNB-19; experiment: Antitumor activity against human SNB19 cells; method in brief: as §1
[11] = system: U-251; experiment: Antitumor activity against human U251 cells; method in brief: as §2
[12] = system: Malme-3M; experiment: Antitumor activity against human MALME3M cells; method in brief: as §1
[13] = system: SK-MEL-2; experiment: Antitumor activity against human SKMEL2 cells; method in brief: as §1
[14] = system: SK-MEL-28; experiment: Antitumor activity against human SKMEL28 cells; method in brief: as §1
[15] = system: SK-MEL-5; experiment: Antitumor activity against human SKMEL5 cells; method in brief: as §1
[16] = system: UACC-257; experiment: Antitumor activity against human UACC257 cells; method in brief: as §2
[17] = system: OVCAR-3; experiment: Antitumor activity against human OVCAR-3 cells; method in brief: as §1
[18] = system: OVCAR-5; experiment: Antitumor activity against human OVCAR5 cells; method in brief: as §1
[19] = system: OVCAR-8; experiment: Antitumor activity against human OVCAR8 cells; method in brief: as §1
[20] = system: 786-0; experiment: Antitumor activity against human 786-0 cells; method in brief: as §1
[21] = system: A498; experiment: Antitumor activity against human A498 cells; method in brief: as §1
[22] = system: ACHN; experiment: Antitumor activity against human ACHN cells; method in brief: as §1
[23] = system: RXF 393; experiment: Antitumor activity against human RXF393 cells; method in brief: as §1
[24] = system: BT-549; experiment: Antitumor activity against human BT549 cells; method in brief: as §1
[25] = system: NCI-H460; experiment: Cell viability against human NCI-H460 cells at 10 uM
[26] = system: CCRF-CEM; experiment: Antitumor activity against human CCRF-CEM cells; method in brief: as §1
[27] = system: RPMI-8226; experiment: Antitumor activity against human RPMI8226 cells; method in brief: as §1
[28] = system: MOLT-4; experiment: Antitumor activity against human MOLT4 cells; method in brief: as §1
[29] = system: SR; experiment: Antitumor activity against human SR cells; method in brief: as §2
[30] = system: EKVX; experiment: Antitumor activity against human EKVX cells; method in brief: as §1
[31] = system: HOP-62; experiment: Antitumor activity against human HOP62 cells; method in brief: as §1
[32] = system: PC-3; experiment: Antitumor activity against human PC3 cells; method in brief: as §1
[33] = system: DU-145; experiment: Antitumor activity against human DU145 cells; settings: Homo sapiens, DU-145; read-out: Log LC50 (the source's name) (converted); method in brief: as §1
[34] = system: NCI/ADR-RES; experiment: Antitumor activity against human NCI/ADR-RES cells; method in brief: as §1
[35] = system: Hs-578T; experiment: Antitumor activity against human HS578T cells; method in brief: as §1
[36] = system: MDA-MB-435; experiment: Antitumor activity against human MDA-MB-435 cells; method in brief: as §1
[37] = system: MCF7; experiment: Growth inhibition of human MCF7 cells after 72 hrs by MTT assay; settings: MCF7, 72 h
Method in brief: (§3)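 Growth inhibition by MTT after 72 h incubation. Resistant sublines: LoVoDoxo and MCF-7 MDR were kept in 0.1 µg/mL doxorubicin; CEMVbl-100 was selected against vinblastine. GI50 given as mean ± SEM of three independent experiments. Resistance index is resistant-line GI50 over parental GI50.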

[38] = system: MCF7; experiment: Growth inhibition of human multidrug-resistant MCF7 cells after 72 hrs by MTT assay; settings: MCF7, 72 h; method in brief: as §3
[39] = system: MCF7; experiment: Resistance index, Ratio of GI50 for human multidrug-resistant MCF7 cells to GI50 for human MCF7 cells; method in brief: as §3
[40] = system: CCRF-CEM; experiment: Growth inhibition of human CEM cells after 72 hrs by MTT assay; method in brief: as §3
[41] = system: CCRF-CEM; experiment: Growth inhibition of human vinblastine-resistant CEM cells after 72 hrs by MTT assay; method in brief: as §3
[42] = read-out: Log LC50 (the source's name) (converted)

## COc1ccc2c(c1)[nH]c(=O)c1c3ccccc3cn21
[1]
  GI50: 45.7 nM
  LC50 (50% net cell kill): > 100 µM
[1]; read-out: pTGI (converted)
  TGI: 525 nM
[2]
  GI50: 42.7 nM
  LC50 (50% net cell kill): > 100 µM
[2]; read-out: pTGI (converted)
  TGI: 3.39 µM
[3]
  GI50: 83.2 nM
  LC50 (50% net cell death): 7.76 µM
[3]; read-out: pTGI (converted)
  TGI: 2570 nM
[4]
  GI50: 34.7 nM
[4]; [42]
  CC50: 5.13 µM
[4]; read-out: pTGI (converted)
  TGI: 1120 nM
[5]
  GI50: 26.3 nM
[5]; [42]
  CC50: 4.57 µM
[5]; read-out: pTGI (converted)
  TGI: 1150 nM
[6]
  GI50: 33.9 nM
  LC50: > 100 µM
[6]; read-out: pTGI (converted)
  TGI: 1480 nM
[7]
  GI50: 33.1 nM
  LC50 (50% net cell death): 6.03 µM
[7]; read-out: pTGI (converted)
  TGI: 1510 nM
[8]
  GI50: 26.3 nM
[8]; [42]
  CC50: 4.17 µM
[8]; read-out: pTGI (converted)
  TGI: 1410 nM
[9]
  GI50: 26.9 nM
[9]; [42]
  CC50: 4.17 µM
[9]; read-out: pTGI (converted)
  TGI: 1050 nM
[10]
  GI50: 38.9 nM
[10]; [42]
  CC50: > 100 µM
[10]; read-out: pTGI (converted)
  TGI: 4.07 µM
[11]
  GI50: 43.6 nM
[11]; [42]
  CC50: 5.01 µM
[11]; read-out: pTGI (converted)
  TGI: 1510 nM
[12]
  GI50: 10 nM
[12]; [42]
  CC50: 8.51 µM
[12]; read-out: pTGI (converted)
  TGI: 3.39 µM
[13]
  GI50: 158 nM
  LC50: 7.76 µM
[13]; read-out: pTGI (converted)
  TGI: 2510 nM
[14]
  GI50: 52.5 nM
[14]; [42]
  CC50: 6.61 µM
[14]; read-out: pTGI (converted)
  TGI: 2510 nM
[15]
  GI50: 28.2 nM
  LC50: 3.47 µM
[15]; read-out: pTGI (converted)
  TGI: 1170 nM
[16]
  GI50: 5.13 µM
  LC50: 74.1 µM
[16]; read-out: pTGI (converted)
  TGI: 30.9 µM
[17]
  GI50: 22.4 nM
  LC50 (50% net cell death): 2880 nM
[17]; read-out: pTGI (converted)
  TGI: 64.6 nM
[18]
  GI50: 100 nM
  LC50 (50% net cell death): 77.6 µM
[18]; read-out: pTGI (converted)
  TGI: 7.94 µM
[19]
  GI50: 57.5 nM
  LC50 (50% net cell death): > 100 µM
[19]; read-out: pTGI (converted)
  TGI: 2340 nM
[20]
  GI50: 41.7 nM
[20]; [42]
  CC50: 4.57 µM
[20]; read-out: pTGI (converted)
  TGI: 1860 nM
[21]
  GI50: 22.4 nM
[21]; [42]
  CC50: > 100 µM
[21]; read-out: pTGI (converted)
  TGI: 1350 nM
[22]
  GI50: 126 nM
  LC50 (50% net cell kill): 4.37 µM
[22]; read-out: pTGI (converted)
  TGI: 1820 nM
[23]
  GI50: 20.4 nM
[23]; [42]
  CC50: > 100 µM
[23]; read-out: pTGI (converted)
  TGI: 3.16 µM
[24]
  GI50: 55 nM
  LC50 (50% net cell kill): 6.31 µM
[24]; read-out: pTGI (converted)
  TGI: 2040 nM
[25]
  Activity: 0%
[26]
  GI50: 30.2 nM
  LC50: > 100 µM
[26]; read-out: pTGI (converted)
  TGI: 1450 nM
[27]
  GI50: 36.3 nM
[27]; [42]
  CC50: 6.92 µM
[27]; read-out: pTGI (converted)
  TGI: 1410 nM
[28]
  GI50: 77.6 nM
  LC50: 75.9 µM
[28]; read-out: pTGI (converted)
  TGI: 2140 nM
[29]
  GI50: 10 nM
  LC50: 75.9 µM
[29]; read-out: pTGI (converted)
  TGI: 2040 nM
[30]
  GI50: 91.2 nM
  LC50 (50% net cell kill): > 100 µM
[30]; read-out: pTGI (converted)
  TGI: 29.5 µM
[31]
  GI50: 30.9 nM
  LC50 (50% net cell death): 3.89 µM
[31]; read-out: pTGI (converted)
  TGI: 1230 nM
[32]
  GI50: 37.1 nM
  LC50 (50% net cell death): > 100 µM
[32]; read-out: pTGI (converted)
  TGI: 2570 nM
[33]
  CC50: 4.27 µM
[34]
  GI50: 21.4 nM
  LC50: 10 µM
[34]; read-out: pTGI (converted)
  TGI: 57.5 nM
[35]
  GI50: 51.3 nM
[35]; [42]
  CC50: > 100 µM
[35]; read-out: pTGI (converted)
  TGI: 2690 nM
[36]
  GI50: 4.07 nM
  LC50 (50% net cell death): > 100 µM
[36]; read-out: pTGI (converted)
  TGI: 20.9 nM
[37]
  GI50: 170 nM
[38]
  GI50: 150 nM
[39]
  RatioGI50: 0.9
[40]
  GI50: 20 nM
[41]
  GI50: 20 nM
